High-throughput results: PubChem, Johns Hopkins Ion Channel Center
MrgX1 agonist: agonists of human MrgX1 receptor, primary screen, HEK293 cells, Fluo-4 calcium flux; hit rate 0.44% among 310,000; AID 588627, 2011; Fluo-4 calcium fluorescence, agonist mode; active compounds read high; B-score at 10 µM; Mas-related G-protein coupled receptor member X1 (Homo sapiens), Q96LB2;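 active = calcium response B-score plate-corrected fluorescence ratio at least 3 library SD, with starting fluorescence B-score inside 5 SD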
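Test system: Stable human MrgX1 HEK293 cell line | Schedule: Overnight plating before 1 h dye loading | Read-out basis: Baseline-normalised fluorescence change ratio, B-scored | Detection: Kinetic calcium dye fluorescence, Fluo-4 NW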
RGS4 inh: RGS4 inhibitors, primary screen, cell-based, HEK293 M3R inducible RGS4, calcium flux; Regulator of G-protein signaling 4 (Homo sapiens), P49798; Fluo-4 calcium flux; active compounds read high; triggered by carbachol at its EC20; B-score at 10 µM; hit rate 0.45% among 310,000; AID 463165, 2010;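 active = B-score, a plate-corrected calcium signal, over three deviations above library mean, with baseline fluorescence within five deviations of library mean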;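 note: RGS4 expression induced by doxycycline in cells with stable M3 receptor; B-score is computed from the integrated fluorescence ratio over baseline after carbachol; higher B-score means a larger calcium signal and so more RGS4 inhibition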
Kir21 inh: inhibitors of mouse Kir2.1 inward-rectifier potassium channel; AID 1672, 2009; HEK293-Kir2.1, FluxOR thallium flux fluorescence; active compounds read low; Inward rectifier potassium channel 2 (Mus musculus), P35561; B-score at 10 µM; hit rate 0.85% among 310,000;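 active = fluorescence ratio B-score at or below minus 3 SD of library scores, with starting-brightness B-score within 2 SD, cut at about -4.2 in these data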;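 note: channel flux triggered by added potassium and thallium sulfate stimulus; B-score of peak minus minimum fluorescence over baseline after thallium stimulus; more negative B-score means stronger Kir2.1 block with less thallium influx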
Target sequence (P35561 whole entry, looked up): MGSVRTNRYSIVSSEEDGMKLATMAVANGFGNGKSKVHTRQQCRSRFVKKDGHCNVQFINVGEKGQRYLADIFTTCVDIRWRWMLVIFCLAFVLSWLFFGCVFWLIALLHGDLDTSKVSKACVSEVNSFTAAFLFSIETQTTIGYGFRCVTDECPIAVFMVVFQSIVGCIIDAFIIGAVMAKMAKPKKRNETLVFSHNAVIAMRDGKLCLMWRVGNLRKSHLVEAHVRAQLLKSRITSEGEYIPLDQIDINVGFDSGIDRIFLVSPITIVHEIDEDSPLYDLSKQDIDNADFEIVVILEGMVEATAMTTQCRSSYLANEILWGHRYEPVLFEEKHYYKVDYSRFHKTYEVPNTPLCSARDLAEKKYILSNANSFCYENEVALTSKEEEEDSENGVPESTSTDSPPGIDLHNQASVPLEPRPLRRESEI
MrgX1 antag: antagonists of human MrgX1 receptor, primary screen, HEK293 cells, Fluo-4 calcium flux; BAM8-22 antagonism; active compounds read low; AID 588676, 2011; hit rate 1.3% among 310,000; B-score at 10 µM; Mas-related G-protein coupled receptor member X1 (Homo sapiens), Q96LB2;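 active = calcium-response B-score plate-corrected more than 3 library SD below zero, starting fluorescence within 5 deviations, no agonist response on first addition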;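 note: peak minus trough fluorescence over baseline after final BAM8-22 challenge near maximal dose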
MrgX1 allo act: positive allosteric modulators of MrgX1, primary screen, HEK293 cells, Fluo-4 calcium flux | Mas-related G-protein coupled receptor member X1 (Homo sapiens), Q96LB2 | FDSS; active compounds read high | B-score at 10 µM | hit rate 0.63% among 310,000 | AID 588675, 2011;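 active = plate-corrected calcium response at least 3 library SD above typical, normal starting fluorescence, not activating the receptor alone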;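 note: compound read alongside a low EC10 to EC30 dose of BAM8-22 agonist; peak minus trough fluorescence over baseline measured at the second addition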
RGS4 pot: RGS4 potentiators or activators, primary screen, cell-based, HEK293 M3R inducible RGS4, calcium flux. B-score at 10 µM. hit rate 0.92% among 310,000. carbachol calcium flux Fluo4; active compounds read low;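 active = B-score of the integrated calcium signal more than 4 SD below the library mean, with starting fluorescence not abnormally high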;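 note: negative B-score means reduced calcium response which marks RGS4 activation or potentiation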
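Assay system: HEK293 FlpIn-TREx cells, stable M3R, doxycycline-inducible RGS4 / Probe or stimulus: carbachol, ECmax concentration / Times: overnight RGS4 induction, 30 min dye load 37 °C, 20 min compound RT / Signal: kinetic calcium fluorescence imaging with Fluo4-AM dye, 2 µM / Measure: Agonist-evoked peak-minus-minimum fluorescence over baseline, integrated ratio, B score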
RGS4 inh valid: enhanced carbachol calcium response, M3R/RGS4 cells, RGS4 inhibitor project, cell-based, validation screen, HEK293 M3R/RGS4, calcium flux. shares compounds with RGS4 inh. carbachol calcium Fluo-4 fluorescence; carbachol added at its EC20; 0 = buffer wells, 100 = carbachol control. calcium response, % at 10 µM. hit rate 65% among 1,700;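 active = duplicate-averaged calcium response above the buffer-only control mean plus 5 SD of those controls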;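 note: integrated fluorescence ratio F max minus min over baseline F0; higher response in RGS4-induced cells means RGS4 inhibition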
RGS4 uninduced: carbachol calcium response in non-induced M3R cells, confirmation, counter-screen for RGS4 inhibitor project, cell-based, HEK293 M3R; hit rate 20% among 1,900; AID 493000, 2010; shares compounds with RGS4 inh; carbachol calcium Fluo-4; submaximal (EC20) carbachol stimulus; buffer wells 0%, carbachol control wells 100%; activity (percent), % at 10 µM; call rule not given here;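 note: RGS4 induction absent so cells express M3R without RGS4; higher means more calcium signal and flags a non-specific hit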
RGS4 inh ctr2: signal in non-induced cells without carbachol, RGS4 inhibitor counter-screen; hit rate 22% among 1,900; calcium response (agonist-mode artifact), % at 10 µM; HEK293 M3R/RGS4 non-induced, Fluo-4 calcium, no carbachol; normalised: buffer wells 0%, carbachol wells 100%; shares compounds with RGS4 inh; AID 493001;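 active = duplicate-averaged calcium rise in uninduced cells above buffer wells' mean plus 5 SD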
Numbers stand for hits; 0 = inactive; - = not tested or not shown. A selection: hits, their analogues and other compounds. The true share with any hit is near 4.1%.

SMILES	MrgX1 agonist	RGS4 inh	Kir21 inh	MrgX1 antag	MrgX1 allo act	RGS4 pot	RGS4 inh valid	RGS4 uninduced	RGS4 inh ctr2
O=C(Nc1ccc2ccccc2c1)C(=O)C1C(=O)Nc2ccccc21 (stereo unspecified)	0	8.1	0	0	6.9	0	12%	0	0
CCOc1ccccc1NC(=O)CCC(=O)Nc1ccccc1OCC	0	0	0	0	0	0	-	-	-
O=C(O)c1cccc(Oc2ccc([N+](=O)[O-])cc2)c1	0	-	-	0	0	-	-	-	-
COc1cc2c(cc1OC)-c1cc(Nc3ccccc3)nc(=O)n1CC2	0	0	0	0	0	0	-	0	93.0%
C=CCn1c(SCc2nc3ccccc3[nH]2)nnc1-c1ccccn1	0	0	0	0	0	0	-	-	-
COc1ccccc1CN=C1NC(=O)C(CC(=O)Nc2ccc(OC)c(OC)c2)S1 (stereo unspecified)	0	5.64	0	0	0	0	8.5%	0	0
COCc1cc(C)nc(NC2CCCCC2)c1C#N	0	-	-	0	0	-	-	-	-
COc1ccc2[nH]c(=O)c(C(c3nnnn3C(C)(C)C)N(Cc3ccco3)CC3CCCO3)cc2c1 (stereo unspecified)	0	0	0	0	0	0	-	0	7.0%
C/C(=N\N=C(/N)SC1CC(=O)N(c2ccc(Cl)c(Cl)c2)C1=O)c1cccs1 (stereo unspecified)	0	6.36	0	0	0	0	5.5%	0	0
Cc1cccc(NC(=S)NNC(=O)c2csc3c2CCC(C)C3)c1 (stereo unspecified)	0	6.13	0	0	0	0	16.0%	0	0
C/C(=N\N=C(/N)SC1CC(=O)N(c2ccccc2)C1=O)c1cccs1 (stereo unspecified)	0	0	0	0	0	0	-	0	0
Cc1ccc2nc(SCC(=O)Nc3ccc4c(c3)OCO4)nc(=O)n2c1	0	0	0	0	0	0	-	-	-
Cc1ccc(NC(=O)NC(=O)CSc2nnc(-c3ccc(Cl)cc3Cl)n2N)c(C)c1	0	5.2	0	0	0	0	0	0	0
COC(=O)/C=C1\S/C(=N/NC(=O)c2ccccc2)NC1=O	0	0	0	0	0	0	-	-	-
COC(=O)c1sc(N2C(=O)C(O)=C(C(=O)c3ccc(C)o3)C2c2cc(OC)ccc2OC)nc1C (stereo unspecified)	0	7.33	0	0	0	0	46.0%	47.0%	0
N#CC1=C(N)C(C#N)(C#N)C2(C(=O)Nc3ccccc32)C2CCCC=C12 (stereo unspecified)	0	5.4	0	0	0	0	24%	31%	0
COC(=O)c1nn(C23CC4CC(CC(C4)C2)C3)c2c1C(=O)N(c1ccc(F)cc1)C2=O	0	0	0	0	0	0	0	0	0
CSc1nnc(-c2ccc(Cl)cc2Cl)o1	0	0	0	0	0	0	-	-	-
Cc1nn(CCC(N)=S)c2nc(-c3cccs3)cc(C(F)(F)F)c12	0	0	0	0	0	0	-	-	-
